Legend:
[1] = test system: SMMC-7721; experiment: Anticancer activity against human SMMC7721 cells assessed as reduction in cell viability incubated for 48 hrs MTT assay; type: functional, cell-based; settings: SMMC-7721, 48 h
Method in brief: (§1)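 MTT assay on human hepatocarcinoma SMMC-7721, lung carcinoma A549 and nasopharyngeal carcinoma CNE2 cells, with matrine as comparator and cisplatin as positive control. IC50 is the concentration that lowers optical density of treated cells by 50% versus untreated cells, given as the mean ± SD of three experiments.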

[2] = test system: A549; experiment: Anticancer activity against human A549 cells assessed as reduction in cell viability incubated for 48 hrs MTT assay; type: functional, cell-based; settings: A549, 48 h; method in brief: as §1
[3] = test system: CNE-2; experiment: Induction of apoptosis in human CNE2 cells assessed as early apoptotic cells level at 5 uM incubated for 24 hrs by Annexin V-FITC/PI dual staining based flow cytometry (reference value: 3.56%); type: functional
Method in brief: (§2)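 CNE2 and SMMC-7721 cells were treated for 24 h at 0, 5, 10 or 30 µM, or at 0, 10, 20 or 50 µM depending on compound. Cells were stained with Annexin V-FITC/propidium iodide and quantified by flow cytometry. Apoptotic cells were counted as AV+/PI− (lower right) plus AV+/PI+ (upper right) quadrants.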

[4] = test system: CNE-2; experiment: Induction of apoptosis in human CNE2 cells assessed as late apoptotic cells level at 5 uM incubated for 24 hrs by Annexin V-FITC/PI dual staining based flow cytometry (reference value: 1.37%); type: functional; method in brief: as §2
[5] = test system: CNE-2; experiment: Induction of apoptosis in human CNE2 cells assessed as viable cells level at 10 uM incubated for 24 hrs by Annexin V-FITC/PI dual staining based flow cytometry (reference value: 91.6%); type: functional; method in brief: as §2
[6] = test system: CNE-2; experiment: Induction of apoptosis in human CNE2 cells assessed as early apoptotic cells level at 10 uM incubated for 24 hrs by Annexin V-FITC/PI dual staining based flow cytometry (reference value: 3.56%); type: functional; method in brief: as §2
[7] = test system: CNE-2; experiment: Induction of apoptosis in human CNE2 cells assessed as late apoptotic cells level at 10 uM incubated for 24 hrs by Annexin V-FITC/PI dual staining based flow cytometry (reference value: 1.37%); type: functional; method in brief: as §2
[8] = test system: CNE-2; experiment: Induction of apoptosis in human CNE2 cells assessed as necrotic cells level at 10 uM incubated for 24 hrs by Annexin V-FITC/PI dual staining based flow cytometry (reference value: 3.43%); type: functional; method in brief: as §2
[9] = test system: CNE-2; experiment: Induction of apoptosis in human CNE2 cells assessed as late apoptotic cells level at 30 uM incubated for 24 hrs by Annexin V-FITC/PI dual staining based flow cytometry (reference value: 1.37%); type: functional; method in brief: as §2
[10] = test system: CNE-2; experiment: Induction of apoptosis in human CNE2 cells assessed as necrotic cells level at 30 uM incubated for 24 hrs by Annexin V-FITC/PI dual staining based flow cytometry (reference value: 3.43%); type: functional; method in brief: as §2
[11] = test system: SMMC-7721; experiment: Induction of apoptosis in human SMMC7721 cells assessed as viable cells level at 5 uM incubated for 24 hrs by Annexin V-FITC/PI dual staining based flow cytometry (reference value: 95.3%); type: functional; method in brief: as §2
[12] = test system: SMMC-7721; experiment: Induction of apoptosis in human SMMC7721 cells assessed as early apoptotic cells level at 5 uM incubated for 24 hrs by Annexin V-FITC/PI dual staining based flow cytometry (reference value: 1.36%); type: functional; method in brief: as §2
[13] = test system: SMMC-7721; experiment: Induction of apoptosis in human SMMC7721 cells assessed as late apoptotic cells level at 5 uM incubated for 24 hrs by Annexin V-FITC/PI dual staining based flow cytometry (reference value: 0.88%); type: functional; method in brief: as §2
[14] = test system: SMMC-7721; experiment: Induction of apoptosis in human SMMC7721 cells assessed as viable cells level at 10 uM incubated for 24 hrs by Annexin V-FITC/PI dual staining based flow cytometry (reference value: 95.3%); type: functional; method in brief: as §2
[15] = test system: SMMC-7721; experiment: Induction of apoptosis in human SMMC7721 cells assessed as early apoptotic cells level at 10 uM incubated for 24 hrs by Annexin V-FITC/PI dual staining based flow cytometry (reference value: 1.36%); type: functional; method in brief: as §2
[16] = test system: SMMC-7721; experiment: Induction of apoptosis in human SMMC7721 cells assessed as necrotic cells level at 10 uM incubated for 24 hrs by Annexin V-FITC/PI dual staining based flow cytometry (reference value: 2.47%); type: functional; method in brief: as §2
[17] = test system: SMMC-7721; experiment: Induction of apoptosis in human SMMC7721 cells assessed as viable cells level at 30 uM incubated for 24 hrs by Annexin V-FITC/PI dual staining based flow cytometry (reference value: 95.3%); type: functional; method in brief: as §2
[18] = test system: SMMC-7721; experiment: Induction of apoptosis in human SMMC7721 cells assessed as early apoptotic cells level at 30 uM incubated for 24 hrs by Annexin V-FITC/PI dual staining based flow cytometry (reference value: 1.36%); type: functional; method in brief: as §2
[19] = test system: SMMC-7721; experiment: Induction of apoptosis in human SMMC7721 cells assessed as necrotic cells level at 30 uM incubated for 24 hrs by Annexin V-FITC/PI dual staining based flow cytometry (reference value: 2.47%); type: functional; method in brief: as §2
[20] = test system: SMMC-7721; experiment: Induction of apoptosis in human SMMC7721 cells incubated for 24 hrs by Annexin V-FITC/PI dual staining based flow cytometry; type: functional, cell-based; method in brief: as §2
[21] = test system: CNE-2; experiment: Induction of apoptosis in human CNE2 cells incubated for 24 hrs by Annexin V-FITC/PI dual staining based flow cytometry; type: functional, cell-based; method in brief: as §2
[22] = test system: CNE-2; experiment: Induction of cell cycle arrest in human CNE2 cells assessed as accumulation at G0-G1 phase at 5 uM incubated for 24 hrs by propidium iodide staining based flow cytometry (reference value: 69.3%); type: functional
[23] = test system: CNE-2; experiment: Induction of cell cycle arrest in human CNE2 cells assessed as accumulation at S phase at 5 uM incubated for 24 hrs by propidium iodide staining based flow cytometry (reference value: 10.3%); type: functional
[24] = test system: CNE-2; experiment: Induction of cell cycle arrest in human CNE2 cells assessed as accumulation at G2/M phase at 10 uM incubated for 24 hrs by propidium iodide staining based flow cytometry (reference value: 19.8%); type: functional
[25] = test system: CNE-2; experiment: Induction of cell cycle arrest in human CNE2 cells assessed as accumulation at subG1 phase at 30 uM incubated for 24 hrs by propidium iodide staining based flow cytometry (reference value: 0.55%); type: functional
[26] = test system: CNE-2; experiment: Induction of cell cycle arrest in human CNE2 cells assessed as accumulation at G0-G1 phase at 30 uM incubated for 24 hrs by propidium iodide staining based flow cytometry (reference value: 69.3%); type: functional
[27] = test system: SMMC-7721; experiment: Induction of cell cycle arrest in human SMMC7721 cells assessed as accumulation at G0-G1 phase at 5 uM incubated for 24 hrs by propidium iodide staining based flow cytometry (reference value: 64.1%); type: functional
[28] = test system: SMMC-7721; experiment: Induction of cell cycle arrest in human SMMC7721 cells assessed as accumulation at S phase at 5 uM incubated for 24 hrs by propidium iodide staining based flow cytometry (reference value: 17.2%); type: functional
[29] = test system: SMMC-7721; experiment: Induction of cell cycle arrest in human SMMC7721 cells assessed as accumulation at G0-G1 phase at 10 uM incubated for 24 hrs by propidium iodide staining based flow cytometry (reference value: 64.1%); type: functional
[30] = test system: SMMC-7721; experiment: Induction of cell cycle arrest in human SMMC7721 cells assessed as accumulation at G2/M phase incubated for 24 hrs by propidium iodide staining based flow cytometry; type: functional
[31] = test system: CNE-2; experiment: Induction of cell cycle arrest in human CNE2 cells assessed as accumulation at G2/M phase incubated for 24 hrs by propidium iodide staining based flow cytometry; type: functional

## COc1cc(Cn2cccc2/C=C2\CC[C@@H]3[C@H]4CCCN5CCC[C@@H](CN3C2=O)[C@@H]45)cc(OC)c1
[1]
  IC50: 4.65 µM
[2]
  IC50: 8.05 µM
[3]
  Activity: 8.79%
[4]
  Activity: 3.17%
[5]
  Activity: 60.7%
[6]
  Activity: 25.1%
[7]
  Activity: 8.94%
[8]
  Activity: 5.22%
[9]
  Activity: 16%
[10]
  Activity: 6.5%
[11]
  Activity: 78.1%
[12]
  Activity: 13.8%
[13]
  Activity: 4.06%
[14]
  Activity: 32.8%
[15]
  Activity: 42%
[16]
  Activity: 6.65%
[17]
  Activity: 46.3%
[18]
  Activity: 33.1%
[19]
  Activity: 3.67%
[20]
  Activity: Dose-dependent effect
[21]
  Activity: Dose-dependent effect
[22]
  Activity: 55.2%
[23]
  Activity: 11%
[24]
  Activity: 89.4%
[25]
  Activity: 4.2%
[26]
  Activity: 9.89%
[27]
  Activity: 63%
[28]
  Activity: 7.92%
[29]
  Activity: 5.61%
[30]
  Activity: Dose-dependent effect
[31]
  Activity: Dose-dependent effect

— ChEMBL document CHEMBL4184236, “Design, synthesis and biological evaluation of matrine derivatives as potential anticancer agents” (Bioorg Med Chem Lett, 2018)
